Assay results gathered from unrelated publications.
Compare with care: the assays were run in different laboratories.
Target: Cytochrome P450 1A2 (CYP1A2, Homo sapiens, UniProt P05177)

| Compound | test | test system | setting | measurement | result |
| --- | --- | --- | --- | --- | --- |
| CCc1cc(/C(C)=N/OCc2ccc(C3CCCCC3)c(C(F)(F)F)c2)ccc1CN1CC(C(=O)O)C1 | enzyme activity, inhibitor | human, liver microsomes | 200 µM, 20 min | inhibition | -193% |
| COc1ccc(CNC(=O)c2ccc(CNCc3cnc4nc(N)nc(N)c4n3)cc2)cc1 | enzyme activity, inhibitor, luciferase |  | 10 µM | inhibition | -18.9% |
| CON=C(N)c1ccc(-c2ccc(-c3ccc(C(N)=NOC)cc3)o2)cc1 | enzyme activity, substrate |  |  | Km | 0.4 µM |
| COc1ccc(CNC(=O)c2ccc(CNCc3cnc4nc(N)nc(N)c4n3)cc2)cc1OC | enzyme activity, inhibitor, luciferase |  | 10 µM | inhibition | -18.2% |
| CC1(CO)C(O[C@@H]2O[C@H](C(=O)O)[C@@H](O)[C@H](O)[C@H]2O)CC[C@@]2(C)C1CC[C@]1(C)C2CC=C2[C@H]3CC(C)(C)[C@H](O)[C@@H](O)[C@]3(CO)[C@H](O)C[C@]21C (stereo partly drawn) | enzyme activity, inhibitor, mass spectrometry | human, liver microsomes |  | IC50 | > 90 µg/mL |
| Cc1ccc(C(=O)N2CCOC[C@H]2Cc2cccc(-n3nccn3)c2)c(-n2nccn2)c1 | enzyme activity, inhibitor | human, liver microsomes | 100 µM | inhibition | 23% |
| N=C(N)NCc1ccc(NC(=O)C23CCC(C(=O)Nc4ccc(C5=CCN(C(=N)N)CC5)cc4)(CC2)CC3)cc1 | enzyme activity, inhibitor | liver microsomes | 10 µM | inhibition | 0% |
| CC(=O)N1CCN(c2ccc(OCC3COC(Cn4ccnc4)(c4ccc(Cl)cc4Cl)O3)cc2)CC1 (stereo not drawn) | enzyme activity, inhibitor | human, liver microsomes | 1 µM | inhibition | -6% |
| N[C@@H](COCc1ccccc1)C(=O)Nc1nc2ccc(OC(F)(F)F)cc2s1 | metabolic stability | human, liver microsomes | 1 µM, 0 h, pH 7.4 | compound remaining | 100% |
| O=C(N[C@H](Cc1c[nH]c2ccccc12)C(=O)Nc1ccncc1)c1ccc(-c2cc(F)ccc2F)cc1F | enzyme activity, inhibitor | human, liver microsomes | 1 µM | inhibition | 3% |
| Nc1nc(N)c2nc(CNc3ccc(C(=O)N4CCC(C(=O)O)CC4)cc3)cnc2n1 | enzyme activity, inhibitor, luciferase |  | 10 µM | inhibition | -33.3% |
| Cc1cccc(F)c1N1CCC(N2Cc3cn(CC(C)(F)F)nc3N(Cc3ccccc3C(F)(F)F)C2=O)CC1 | enzyme activity, inhibitor | human, liver microsomes |  | IC50 | > 10 µM |
| C=C[C@H]1C[N@@]2CC[C@H]1C[C@@H]2[C@@H](O)c1ccnc2ccc(OC)cc12 | enzyme activity, inhibitor | human, liver microsomes | 10 µM | inhibition | -5% |
| N=C(N)N1CC=C(c2coc(C(=O)Nc3ccc(C4=CCN(C(=N)N)CC4)c(F)c3)c2)CC1 | enzyme activity, inhibitor | liver microsomes | 10 µM | inhibition | 0% |
| COc1ccc(Oc2ccc(CN(Cc3ccccc3)Cc3cnc4nc(N)nc(N)c4n3)cc2)cc1 | enzyme activity, inhibitor, luciferase |  | 10 µM | inhibition | -21.8% |
| C=CC(=O)Nc1cc(Nc2nccc(Nc3cc(Cl)c(F)cc3C(C)(C)O)n2)c(OC)cc1N1CC[C@@H](N(C)C)C1 | enzyme activity, inhibitor | human, liver microsomes | 10 µM | inhibition | < 20% |
| COc1ccc(Oc2ccc(CNCc3cnc4nc(N)nc(N)c4n3)cc2)cc1 | enzyme activity, inhibitor, luciferase |  | 10 µM | inhibition | -5.44% |
| O=C(Nc1c2c(cc3c1CCC3)CCC2)NS(=O)(=O)/C=C/c1nccs1 | enzyme activity, inhibitor | human, liver microsomes | 10 µM, pH 7.4 | inhibition | 9.5% |
